Assay results: ChEMBL document CHEMBL3351938, “C5-Alkyl-2-methylurea-Substituted Pyridines as a New Class of Glucokinase Activators” (ACS Med Chem Lett, 2014)

Columns and labels:
[1] = substrate: CCOCCc1cnc(NC(=O)NC)c(Oc2cccnc2CC)c1; experiment: (§1) Activity of human recombinant Glucokinase measured over 5 mins by spectrophotometry
How it was run: (§2)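 S_0.5 (K_m for glucose) measured with recombinant human GK; duplicate determinations (n = 2).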

[2] = substrate: CCc1ncccc1Oc1cc(CC(C)C)cnc1NC(=O)NC; experiment: as §1; how it was run: as §2
[3] = substrate: CCc1ncccc1Oc1cc(CC2CCCCC2)cnc1NC(=O)NC; experiment: as §1; how it was run: as §2
[4] = substrate: CCc1ncccc1Oc1cc(CC2CCOCC2)cnc1NC(=O)NC; experiment: as §1; how it was run: as §2
[5] = substrate: CCc1ncccc1Oc1cc(CCCCO)cnc1NC(=O)NC; experiment: as §1; how it was run: as §2
[6] = substrate: CCc1ncccc1Oc1cc(CCCCOC)cnc1NC(=O)NC; experiment: as §1; how it was run: as §2
[7] = substrate: CCc1ncccc1Oc1cc(CCCOC)cnc1NC(=O)NC; experiment: as §1; how it was run: as §2
[8] = substrate: CCn1nc(COC)cc1Oc1cc(CC2CCOCC2)cnc1NC(=O)NC; experiment: as §1; how it was run: as §2
[9] = substrate: CCn1nccc1Oc1cc(C(O)C2CCOCC2)cnc1NC(=O)NC; experiment: as §1; how it was run: as §2
[10] = substrate: CCn1nccc1Oc1cc(CC2CCOCC2)cnc1NC(=O)NC; experiment: as §1; how it was run: as §2
[11] = substrate: CCn1nccc1Oc1cc(CCCC(C)(C)O)cnc1NC(=O)NC; experiment: as §1; how it was run: as §2
[12] = substrate: CCn1nccc1Oc1cc(CCCCOC)cnc1NC(=O)NC; experiment: as §1; how it was run: as §2
[13] = substrate: CCn1nccc1Oc1cc(CN2CCOCC2)cnc1NC(=O)NC; experiment: as §1; how it was run: as §2
[14] = substrate: CCn1nccc1Oc1cc(C[C@@H]2CCO[C@@H](COC)C2)cnc1NC(=O)NC; experiment: as §1; how it was run: as §2
[15] = substrate: CCn1nccc1Oc1cc(C[C@H]2CCO[C@H](COC)C2)cnc1NC(=O)NC; experiment: as §1; how it was run: as §2
[16] = substrate: CCn1nccc1Oc1cc(C[C@H]2CC[C@@H](O)CC2)cnc1NC(=O)NC; experiment: as §1; how it was run: as §2
[17] = substrate: CCn1nccc1Oc1cc(C[C@H]2CC[C@@](C)(O)CC2)cnc1NC(=O)NC; experiment: as §1; how it was run: as §2
[18] = substrate: CCn1nccc1Oc1cc(C[C@H]2CC[C@H](O)CC2)cnc1NC(=O)NC; experiment: as §1; how it was run: as §2
[19] = substrate: CCn1nccc1Oc1cc(C[C@H]2CC[C@](C)(O)CC2)cnc1NC(=O)NC; experiment: as §1; how it was run: as §2
[20] = substrate: CCn1nccc1Oc1cc(C[C@H]2C[C@@H](O)C2)cnc1NC(=O)NC; experiment: as §1; how it was run: as §2
[21] = substrate: CCn1nccc1Oc1cc(C[C@H]2C[C@@](C)(O)C2)cnc1NC(=O)NC; experiment: as §1; how it was run: as §2
[22] = substrate: CCn1nccc1Oc1cc(C[C@H]2C[C@H](O)C2)cnc1NC(=O)NC; experiment: as §1; how it was run: as §2
[23] = substrate: CNC(=O)Nc1ncc(CC2CCOCC2)cc1Oc1ccnn1C(C)C; experiment: as §1; how it was run: as §2

B1: Hexokinase-4 (Homo sapiens), P35557 (protein)
chain: MLDDRARMEAAKKEKVEQILAEFQLQEEDLKKVMRRMQKEMDRGLRLETHEEASVKMLPTYVRSTPEGSEVGDFLSLDLGGTNFRVMLVKVGEGEEGQWSVKTKHQMYSIPEDAMTGTAEMLFDYISECISDFLDKHQMKHKKLPLGFTFSFPVRHEDIDKGILLNWTKGFKASGAEGNNVVGLLRDAIKRRGDFEMDVVAMVNDTVATMISCYYEDHQCEVGMIVGTGCNACYMEEMQNVELVEGDEGRMCVNTEWGAFGDSGELDEFLLEYDRLVDESSANPGQQLYEKLIGGKYMGELVRLVLLRLVDENLLFHGEASEQLRTRGAFETRFVSQVESDTGDRKQIYNILSTLGLRPSTTDCDIVRRACESVSTRAAHMCSAGLAGVINRMRESRSEDVMRITVGVDGSVYKLHPSFKERFHASVRRLTPSCEITFIESEEGSGRGAALVSAVACKKACMLGQ
- Km [1]: 880 µM
- Km [2]: 660 µM
- Km [3]: 760 µM
- Km [4]: 850 µM
- Km [5]: 850 µM
- Km [6]: 820 µM
- Km [7]: 870 µM
- Km [8]: 850 µM
- Km [9]: 1200 µM
- Km [10]: 840 µM
- Km [11]: 840 µM
- Km [12]: 860 µM
- Km [13]: 860 µM
- Km [14]: 880 µM
- Km [15]: 940 µM
- Km [16]: 760 µM
- Km [17]: 560 µM
- Km [18]: 710 µM
- Km [19]: 690 µM
- Km [20]: 720 µM
- Km [21]: 820 µM
- Km [22]: 630 µM
- Km [23]: 950 µM
